b-catenin transl = beta-catenin nuclear translocation modulation; AID 1665; 0.3% of 190,000 active; nuclear translocation activity, % at 5 µM; HeLa beta-catenin nuclear translocation, immunofluorescence imaging;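 active means nuclear translocation activity above 50% at 5 µM, with a well cell count of 50 or more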;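 further: per-cell ratio of nuclear to cytoplasmic median beta-catenin stain intensity; plate controls were DMSO negative control for no effect and GSK-3 inhibitor IX positive control for full effect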
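Signal – beta-catenin immunofluorescence imaging with DAPI · Test system – human HeLa cell line · Dosing – 5 µM primary single dose, 0.1% DMSO, 0.02–20 µM confirmation series · Measure – % activation, nuclear-to-cytoplasmic median beta-catenin signal ratio per cell · Incubation – 24 h compound exposure at 37°C, 5% CO2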
MT stabilizer = microtubule stabilizers in HeLa cells. HeLa tubulin immunostaining HCS, 24 h; share of cells brighter than vehicle mean+2SD. % tubulin-high responders, % at 10 µM. 0.83% of 200,000 active. AID 2205;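 active means plate Z-score above 3 for both tubulin-high and condensed-nucleus cell shares, with cell loss under 80%, at 10 µM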;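 further: anti alpha tubulin signal scored within the nucleus-defined area of each cell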
RAM network inh = inhibitors of the yeast RAM network. S. cerevisiae dse1pr::URA3 reporter, 5-FOA growth OD615, 2 d; analog-sensitive cbk1-as2 kinase mutant strain. 1.8% of 190,000 active. inhibition, % at 50 µM. AID 868;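 active means inhibition above a set limit, 3 SD over mean compound inhibition, cut at about 8.4% in these data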;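 further: 0% = DMSO-only wells with no growth and 100% = 10 µM 1-NA-PP1 full growth; inhibition rescues growth on 5-FOA so higher OD means more RAM inhibition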
BB579 growth dn = chemicals that inhibit yeast BB579 growth in restrictive medium (lifespan-shortening candidates) | S. cerevisiae BB579 growth, OD615, 48 h | inhibition, % at 10 µM | 0.51% of 140,000 active | AID 804;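 active means inhibition above a set limit, 3 SD over the mean compound inhibition, cut at about 44% in these data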
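Test system: DeaD yeast strain BB579 / Buffer or medium: restrictive glucose-based CSMM-D medium / Doses: single 10 µM dose / Schedule: 4 h cell preincubation, 48 h compound exposure, 30 °C humidified / Technique: culture absorbance at 615 nm / Controls: amphotericin B positive control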
HMGR II inh = blocks class II HMG-CoA reductase of Enterococcus faecalis | inhibition, % at 10 µM | 0.41% of 190,000 active | purified E. faecalis HMGR, NADPH absorbance 340 nm kinetic;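 active means inhibition above a set limit, the median over all tested compounds plus 3 SD, cut at about 9.5% in these data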;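 further: enzyme runs in reverse so mevalonate oxidation gives rising NADPH absorbance; 0% = complete reaction with DMSO and 100% = background rate lacking mevalonate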
Yeast life ext = extends the lifespan of yeast; S. cerevisiae growth with nicotinamide, OD615; deaD strain in restrictive glucose medium; inhibition of the nicotinamide effect, % at 10 µM; 0.68% of 130,000 active; AID 775;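 active means inhibition above a set limit, placed 3 SD over the median of all compounds, cut at about 26% in these data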;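 further: 0% = nicotinamide-treated wells and 100% = cells grown without nicotinamide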
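assay system = DeaD-strain S. cerevisiae | buffer or medium = restrictive glucose medium | reagent = 1.5 mM nicotinamide | compound = 10 µM single point, 0.25% DMSO | incubation = 48 h compound exposure at 30 °C, humidified | signal = OD615 measurement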
Active calls of the source: *; . = no result given. Rows were chosen to be rich in hits. Some 3.5% of all compounds tested hit in one or more screens of this group.

SMILES	b-catenin transl	MT stabilizer	RAM network inh	BB579 growth dn	HMGR II inh	Yeast life ext
CC(NC(=S)N1CCN(c2ccccc2)CC1)c1ccccc1 (stereo not drawn)	1.2	.	.	.	.	.
CCc1ccc(/C=N/NC(=S)NCCc2ccccc2)cc1	-3.5	1.1	8.5*	-29.1	-3.9	13.8
O=C(/C=C/c1ccco1)NC(=S)Nc1cccc([N+](=O)[O-])c1	1.5	15.0*	3.6	-28.1	-13.6	-4.3
CCOC(=O)C(C)Oc1cccc2c(=O)n(CC(=O)NCc3ccccc3)ccc12 (stereo not drawn)	50.7*	.	.	.	.	.
COc1cc(C(=O)N2CCN(c3cc(Cl)ccc3Cl)CC2)cc(OC)c1OC	19.4	9.5	-0.6	-9.6	-0.4	-9.9
COc1ccc(-c2cc(C(=O)Nc3nc4c(C)cccc4s3)c3ccccc3n2)cc1OC	-1.2	2.2	8.6*	-49.6	-4.5	-11.6
COc1ccc(OC)c(C(=O)c2oc3ccccc3c2NC(C)=O)c1	-1.8	17.2*	0.1	-42.9	3.3	-8.6
Cc1cccn2cc(-c3ccc(S(=O)(=O)N4CCCCC4)cc3)nc12	2.4	2.3	0.8	.	10.1*	.
O=C(CC1CS(=O)(=O)CC1CC(=O)Nc1ccc2c(c1)OCCO2)Nc1ccc2c(c1)OCCO2 (stereo not drawn)	0.3	2.7	1.4	.	3.9	.
CN1CCN(C(=O)C23CC4CC(C2)CC(c2ccccc2)(C4)C3)CC1	-0.8	2.2	2.7	.	1.7	.
Cn1cnnc1SC1c2cccc3cccc(c23)C1NS(=O)(=O)c1ccccc1 (stereo not drawn)	-0.9	3.5	2.6	-35.1	-4.8	1.9
Clc1ccc(Cn2ncc3c(NCc4ccccc4)ncnc32)c(Cl)c1	9.9	17.3*	6.5	-55.7	1.6	5.6
CCCC1=Nc2cc(C(=O)NCCCOC(C)C)ccc2Sc2ccccc21	71.5*	22.3*	6.6	-22.0	2.1	-3.8
COc1ccc(NS(=O)(=O)c2cc(NC(=O)[C@@H](NC(=O)c3ccccc3)C(C)C)ccc2C)cc1	41.7	8.4	8.6*	-33.3	-2.9	1.4
COc1ccc(OCCn2c(C)c(/C=N/n3cnnc3)c3ccccc32)cc1	0.9	2.7	10.0*	-25.3	-0.8	-5.4
COc1ccccc1N1CCN(C(=O)c2ccoc2C)CC1	-2.2	5.2	1.1	-30.1	-0.3	-5.5
CCNC(=O)NC(=O)COC(=O)C1CSC2(C)CCC(=O)N12 (stereo not drawn)	-1.5	2.0	-0.2	.	0.9	.
COC(=O)C1=C(C)Nc2c(c(=O)n(C)c(=O)n2C)C1c1cccnc1 (stereo not drawn)	-3.6	3.3	-0.7	-37.4	13.4*	.
[O-]c1c[n+](-c2ccc(-[n+]3cc([O-])on3)cc2)no1	0.1	1.2	2.2	.	2.0	.
Cc1ccc(OCCCOc2cccc3cccnc23)cc1C	2.5	1.5	-0.9	42.0	-4.6	-30.8
O=C(C1=NOC(CNc2ncc(C(F)(F)F)cc2Cl)C1)N1CCOCC1 (stereo not drawn)	0.2	7.1	3.1	.	-3.0	.
CCOC(=O)c1cnc(C(F)(F)F)nc1Oc1ccccc1	1.4	.	.	.	.	.
CCC1(C)Cc2nc3[nH]c(=S)n(-c4ccccc4C)c(=O)c3cc2CO1 (stereo not drawn)	-1.5	.	.	.	.	.
COc1cc(OC)nc(NC(=O)CS(=O)(=O)c2ccccc2)n1	4.3	2.0	-1.0	55.5*	-1.9	.
CNc1ccccc(-c2ccc3ccccc3n2)c1=O	.	5.3	0.0	-14.4	1.7	31.9*
SMILES	b-catenin transl	MT stabilizer	RAM network inh	BB579 growth dn	HMGR II inh	Yeast life ext
CC(C)COC(=O)Nc1nnc(SCc2ccccc2F)s1	1.1	1.6	3.1	-33.4	-3.0	-8.0
CCN(Cc1cc(=O)[nH]c2ccccc12)C(=O)c1ccc(C)cc1	0.5	.	.	.	.	.
CCOC(=O)c1sc2nccc(OC)c2c1N=CN(C)C	-0.4	1.9	1.6	.	0.6	.
C=CCN(C(=O)CNC(=O)c1ccco1)C(C(=O)NC1CCCCC1)c1ccc(F)cc1 (stereo not drawn)	0.8	1.3	3.9	9.0	-9.3	-25.8
O=C1NC(=S)N/C1=C\C=C\c1ccccc1	-0.3	.	.	.	.	.
CCn1c(C)nc2cc(C(=O)N3N=C(CCOC)CC3(O)C(F)(F)F)ccc21 (stereo not drawn)	0.0	.	.	.	.	.
CCOC(=O)c1cnc(-n2nc(C)cc2C)nc1NCCc1ccccc1	-5.7	3.0	-1.5	52.3*	-5.8	-14.9
CC1=C(C#N)c2nc(N)c(C#N)c(C)c2/C1=C\c1ccc(OCC(=O)O)c(Cl)c1	1.8	.	.	.	.	.
COc1ccc(C2(C(=O)O)CCCC2)cc1	-1.6	4.3	1.6	-26.7	-4.4	34.7*
Cc1ccc(C(Sc2ccccc2)C(Cn2cncn2)C(=O)c2ccccc2)cc1 (stereo not drawn)	1.8	3.7	3.5	-30.9	-11.1	4.5
CCCCOC(=O)Sc1nc2ccccc2o1	0.3	4.3	-0.8	99.6*	-1.2	-19.3
CCN1C(=O)c2cccc3c(NC(=O)c4cccc(N5C(=O)CCC5=O)c4)ccc1c23	0.1	3.8	9.3*	-48.4	7.6	-2.6
COc1ccc(Cl)cc1C(=O)NNC(=O)CN1C(=O)C2CC=CCC2C1=O (stereo not drawn)	-0.8	1.9	2.5	.	1.1	.
CCc1ccc(C(=O)COC(=O)c2cc([N+](=O)[O-])ccc2NCCO)cc1	2.5	3.5	10.5*	-42.6	8.5	-1.6
CC(=O)Nc1ccc(-c2nnc(SCC(=O)c3ccc4c(c3)Cc3ccccc3-4)n2C)cc1	.	2.5	2.0	-36.2	1.6	-8.0
CCOC(=O)c1c(NC(=O)CSc2nnc(C)s2)sc2c1CCC(C)C2 (stereo not drawn)	-1.0	1.3	8.9*	-25.9	-1.1	.
CC(C)(C)n1ncc2c(=O)n(CC(=O)NCc3ccco3)cnc21	-0.6	4.0	-0.5	-22.0	-7.1	-7.2
CCCC[C@H](CN(N=O)[C@@H](Cc1ccccc1)CN(C)N=O)N(CCc1ccccc1)N=O	0.8	4.3	8.9*	.	2.2	.
CC(=O)Nc1ccc(NC(=O)CCC(=O)OCC(=O)c2cccc([N+](=O)[O-])c2)cc1	0.2	2.2	0.9	.	-5.8	.
CN(C)S(=O)(=O)c1cc(NC(=O)CSc2nn(-c3ccc(Cl)cc3)c(=S)s2)ccc1Cl	0.6	2.8	6.6	-23.3	-0.8	1.4
COc1ccc(NC(=O)N2CCC(n3cnc4ccccc43)CC2)cc1	0.7	1.7	5.1	.	-3.0	.
CNC(=O)COC(=O)c1ccccc1Nc1ccccc1	-5.7	4.8	0.0	.	-4.0	.
O=C(NCc1ccccc1)c1cccc(COc2ccccc2Cl)c1	4.0	1.4	8.6*	-27.4	-3.4	-11.9
COc1nccc(C(F)(F)F)c1C(=O)NC(=O)Nc1ccccc1	-1.5	.	.	.	.	.
COc1ccccc1NC(=O)Cn1nnc(-c2ccccc2NS(=O)(=O)c2ccccc2)n1	-3.9	4.1	1.2	-26.9	-7.1	-2.6
Cc1cc(C)nc(SCc2cc(=O)c(OC(=O)c3ccco3)co2)n1	-1.3	2.0	2.5	-24.2	-4.2	45.8*

Screening results: PubChem BioAssay, several laboratories
